{"source": "ChEMBL document CHEMBL2401652", "about": "(J Med Chem, 2013)", "key": {"[1]": {"assay": "Cytotoxicity against human CEMC-7 cells assessed as growth inhibition after 48 hrs by MTT assay", "settings": "CEMC-7, 48 h"}, "[2]": {"test_system": "T98G", "assay": "Induction of apoptosis in human T98G cells at 30 uM after 24 hrs by dUTP-FITC staining-based TUNEL assay (reference value: 1.88%)", "type": "functional"}, "[3]": {"test_system": "HCT-116", "assay": "Cytotoxicity against human HCT116 cells assessed as growth inhibition after 48 hrs by MTT assay", "settings": "HCT-116, 48 h"}, "[4]": {"test_system": "REH", "assay": "Cytotoxicity against human REH cells assessed as growth inhibition after 48 hrs by MTT assay"}, "[5]": {"assay": "Cytotoxicity against human LN229 cells assessed as growth inhibition after 48 hrs by MTT assay", "settings": "LN-229, 48 h"}, "[6]": {"test_system": "PANC-1", "assay": "Induction of apoptosis in human PANC1 cells assessed as PARP cleavage at 50 uM after 24 hrs by Western blot analysis", "type": "functional, cell-based", "outline": "(§1)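 Cells (1.5 × 10^6) treated 24 h at 25 or 50 μM; 50 μg protein per lane on 10% SDS-PAGE, nitrocellulose, 2% TBS-BSA block, primary antibody overnight at 4 °C, HRP secondary, ECL detection; β-actin loading control; untreated controls in parallel.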"}, "[7]": {"test_system": "PANC-1", "assay": "Induction of mitochondrial transmembrane depolarization in human PANC1 cells at 30 uM after 24 hrs by JC1 staining-based flow cytometric analysis (reference value: 2.7%)", "type": "functional"}, "[8]": {"test_system": "PANC-1", "assay": "Downregulation of Bcl-xL expression in human PANC1 cells at 50 uM after 24 hrs by Western blot analysis", "type": "functional, cell-based", "outline": "as §1"}, "[9]": {"test_system": "ASPC1", "assay": "Cytotoxicity against human AsPC1 cells assessed as growth inhibition after 48 hrs by MTT assay", "settings": "ASPC1, 48 h"}, "[10]": {"assay": "Cytotoxicity against human Panc 10.05 cells assessed as growth inhibition after 48 hrs by MTT assay", "settings": "Panc1005, 48 h"}, "[11]": {"test_system": "PANC-1", "assay": "Downregulation of total Bid expression in human PANC1 cells at 50 uM after 24 hrs by Western blot analysis", "type": "functional, cell-based", "outline": "as §1"}, "[12]": {"test_system": "MOLT-4", "assay": "Cytotoxicity against human MOLT4 cells assessed as growth inhibition after 48 hrs by MTT assay", "settings": "MOLT-4, 48 h"}, "[13]": {"test_system": "T98G", "assay": "Induction of apoptosis in human T98G cells at 30 uM after 24 hrs by 7-AAD-based FACS flow cytometric analysis (reference value: 5.3%)", "type": "functional"}, "[14]": {"test_system": "HeLa", "assay": "Cytotoxicity against human HeLa cells assessed as growth inhibition after 48 hrs by MTT assay"}, "[15]": {"test_system": "NCI-H23", "assay": "Cytotoxicity against human NCI-H23 cells assessed as growth inhibition after 48 hrs by MTT assay", "settings": "NCI-H23, 48 h"}, "[16]": {"assay": "Binding affinity to DNA (unknown origin) at 100 uM after 2 hrs by UV-Vis absorption spectroscopic analysis", "outline": "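DNA (100 μg/mL; stock 1.0 mg/mL in 50 mM Tris-HCl pH 7.5, 50 mM NaCl) with ligand fixed at 100 μM; incubated at 37 °C, then diluted six-fold; absorbance scanned 220–350 nm at 25 °C, 1 cm quartz cell; 260 nm band monitored.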"}, "[17]": {"assay": "Cytotoxicity against human A172 cells assessed as growth inhibition after 48 hrs by MTT assay", "settings": "A 172, 48 h"}, "[18]": {"test_system": "PANC-1", "assay": "Cytotoxicity against human PANC1 cells assessed as growth inhibition after 48 hrs by MTT assay", "settings": "PANC-1, 48 h"}, "[19]": {"test_system": "PANC-1", "assay": "Induction of apoptosis in human PANC1 cells assessed as procaspase-9 cleavage at 50 uM after 24 hrs by Western blot analysis", "type": "functional, cell-based", "outline": "(§2)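 Cells (1.5 × 10^6) exposed 24 h to compound (25 or 50 μM). 50 μg protein per lane resolved on 10% SDS-PAGE and transferred to nitrocellulose. Membrane blocked in 2% TBS-BSA, then probed with primary antibody overnight at 4 °C and HRP secondary. Detection by ECL, with β-actin as loading control. Untreated control run in parallel.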"}, "[20]": {"test_system": "T98G", "assay": "Downregulation of Bcl-xL expression in human T98G cells at 50 uM after 24 hrs by Western blot analysis", "type": "functional, cell-based", "outline": "as §1"}, "[21]": {"test_system": "MOLT-3", "assay": "Cytotoxicity against human MOLT3 cells assessed as growth inhibition after 48 hrs by MTT assay", "settings": "MOLT-3, 48 h"}, "[22]": {"assay": "Cytotoxicity against human U373MG cells assessed as growth inhibition after 48 hrs by MTT assay", "settings": "U373 MG"}, "[23]": {"test_system": "T98G", "assay": "Cytotoxicity against human T98G cells assessed as growth inhibition after 48 hrs by MTT assay"}, "[24]": {"test_system": "PANC-1", "assay": "Induction of apoptosis in human PANC1 cells at 30 uM after 24 hrs by dUTP-FITC staining-based TUNEL assay (reference value: 0.17%)", "type": "functional"}, "[25]": {"test_system": "T98G", "assay": "Induction of apoptosis in human T98G cells assessed as PARP cleavage at 50 uM after 24 hrs by Western blot analysis", "type": "functional, cell-based", "outline": "as §2"}, "[26]": {"test_system": "A549", "assay": "Cytotoxicity against human A549 cells assessed as growth inhibition after 48 hrs by MTT assay", "settings": "A549, 48 h"}, "[27]": {"test_system": "K562", "assay": "Cytotoxicity against human K562 cells assessed as growth inhibition after 48 hrs by MTT assay", "settings": "K562, 48 h"}, "[28]": {"assay": "Cytotoxicity against human U87MG cells assessed as growth inhibition after 48 hrs by MTT assay", "settings": "U-87 MG"}, "[29]": {"test_system": "T98G", "assay": "Induction of mitochondrial transmembrane depolarization in human T98G cells at 30 uM after 24 hrs by JC1 staining-based flow cytometric analysis (reference value: 10.26%)", "type": "functional"}, "[30]": {"test_system": "SW480", "assay": "Cytotoxicity against human SW480 cells assessed as growth inhibition after 48 hrs by MTT assay", "settings": "SW480, 48 h"}, "[31]": {"test_system": "PANC-1", "assay": "Induction of apoptosis in human PANC1 cells at 30 uM after 24 hrs by 7-AAD-based FACS flow cytometric analysis (reference value: 5.18%)", "type": "functional"}, "[32]": {"test_system": "T98G", "assay": "Downregulation of total Bid expression in human T98G cells at 50 uM after 24 hrs by Western blot analysis", "type": "functional, cell-based", "outline": "as §1"}, "[33]": {"test_system": "MIA PaCa-2", "assay": "Cytotoxicity against human MIAPaCa2 cells assessed as growth inhibition after 48 hrs by MTT assay", "settings": "MIA PaCa-2, 48 h"}, "[34]": {"test_system": "T98G", "assay": "Induction of apoptosis in human T98G cells assessed as procaspase-8 cleavage at 50 uM after 24 hrs by Western blot analysis", "type": "functional, cell-based", "outline": "as §2"}, "[35]": {"test_system": "T98G", "assay": "Induction of apoptosis in human T98G cells assessed as induction of DNA damage at 20 uM after 24 hrs by comet assay relative to untreated control", "type": "functional", "outline": "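T98G cells (1 × 10^5) treated 24 h with 0 or 20 μM. About 20000 cells embedded in 0.5% low-melting agarose and lysed overnight at 4 °C at pH 10. Alkaline electrophoresis (pH 13) for 30 min at 300 mA at 4 °C, then ethidium bromide staining. Tail length (nucleus centre to tail tip) from ≥20 comets, reported as mean ± SD.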"}, "[36]": {"test_system": "T98G", "assay": "Induction of apoptosis in human T98G cells assessed as procaspase-7 cleavage at 50 uM after 24 hrs by Western blot analysis", "type": "functional, cell-based", "outline": "as §2"}, "[37]": {"test_system": "T98G", "assay": "Induction of apoptosis in human T98G cells assessed as procaspase-9 cleavage at 50 uM after 24 hrs by Western blot analysis", "type": "functional, cell-based", "outline": "as §2"}, "[38]": {"test_system": "PANC-1", "assay": "Induction of apoptosis in human PANC1 cells assessed as procaspase-7 cleavage at 50 uM after 24 hrs by Western blot analysis", "type": "functional, cell-based", "outline": "as §1"}, "[39]": {"test_system": "T98G", "assay": "Cytotoxicity against human T98G cells assessed as growth inhibition at 50 uM by MTT assay", "type": "functional, cell-based", "settings": "TDE = time-dependent effect"}, "[40]": {"test_system": "PANC-1", "assay": "Induction of apoptosis in human PANC1 cells assessed as procaspase-8 cleavage at 50 uM after 24 hrs by Western blot analysis", "type": "functional, cell-based", "outline": "as §1"}, "[41]": {"assay": "Binding affinity to DNA (unknown origin) assessed as induction of conformational changes at 300 uM after 2 hrs by CD spectrometric analysis", "outline": "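DNA at 1000 μg/mL in 50 mM Tris-HCl, pH 7.5, incubated with ligand for 2 h at 37 °C, then CD spectra recorded at 25 °C. Conformational change was judged from the 275 nm band (base stacking) and the 245 nm band (B-conformation).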"}}, "note": "Calls of active or inactive are those of the source. No cut-off for these calls is given here.", "data": [{"smiles": "CC(C)=CCC[C@]1(C)C=Cc2c(c(C)cc3c2[nH]c2ccccc23)O1", "values": [{"measurement": "IC50", "setting": "[1]", "value": 25, "unit": "µM"}, {"measurement": "Activity", "setting": "[2]", "value": 9.58, "unit": "%"}, {"measurement": "IC50", "setting": "[3]", "value": 25, "unit": "µM"}, {"measurement": "IC50", "setting": "[4]", "value": 25, "unit": "µM"}, {"measurement": "IC50", "setting": "[5]", "value": 25, "unit": "µM"}, {"measurement": "Activity", "setting": "[6]", "value": "Active"}, {"measurement": "Activity", "setting": "[7]", "value": 15.3, "unit": "%"}, {"measurement": "Activity", "setting": "[8]", "value": "Active"}, {"measurement": "IC50", "setting": "[9]", "value": 25, "unit": "µM"}, {"measurement": "IC50", "setting": "[10]", "value": 25, "unit": "µM"}, {"measurement": "Activity", "setting": "[11]", "value": "Active"}, {"measurement": "IC50", "setting": "[12]", "value": 25, "unit": "µM"}, {"measurement": "Activity", "setting": "[13]", "value": 10.13, "unit": "%"}, {"measurement": "IC50", "setting": "[14]", "value": 25, "unit": "µM"}, {"measurement": "IC50", "setting": "[15]", "value": 25, "unit": "µM"}, {"measurement": "Activity", "setting": "[16]", "value": "Active"}, {"measurement": "IC50", "setting": "[17]", "value": 25, "unit": "µM"}, {"measurement": "IC50", "setting": "[18]", "value": 25, "unit": "µM"}, {"measurement": "Activity", "setting": "[19]", "value": "Active"}, {"measurement": "Activity", "setting": "[20]", "value": "Active"}, {"measurement": "IC50", "setting": "[21]", "value": 25, "unit": "µM"}, {"measurement": "IC50", "setting": "[22]", "value": 25, "unit": "µM"}, {"measurement": "IC50", "setting": "[23]", "value": 25, "unit": "µM"}, {"measurement": "Activity", "setting": "[24]", "value": 1.13, "unit": "%"}, {"measurement": "Activity", "setting": "[25]", "value": "Active"}, {"measurement": "IC50", "setting": "[26]", "value": 25, "unit": "µM"}, {"measurement": "IC50", "setting": "[27]", "value": 25, "unit": "µM"}, {"measurement": "IC50", "setting": "[28]", "value": 25, "unit": "µM"}, {"measurement": "Activity", "setting": "[29]", "value": 16.72, "unit": "%"}, {"measurement": "IC50", "setting": "[30]", "value": 25, "unit": "µM"}, {"measurement": "Activity", "setting": "[31]", "value": 17.06, "unit": "%"}, {"measurement": "Activity", "setting": "[32]", "value": "Active"}, {"measurement": "IC50", "setting": "[33]", "value": 25, "unit": "µM"}, {"measurement": "Activity", "setting": "[34]", "value": "Active"}, {"measurement": "Activity", "setting": "[35]", "value": "inactive"}, {"measurement": "Activity", "setting": "[36]", "value": "Active"}, {"measurement": "Activity", "setting": "[37]", "value": "Active"}, {"measurement": "Activity", "setting": "[38]", "value": "Active"}, {"measurement": "growth inhibition (GI)", "setting": "[39]", "value": "tde"}, {"measurement": "Activity", "setting": "[40]", "value": "Active"}]}, {"smiles": "CC[n+]1c(-c2ccccc2)c2cc(N)ccc2c2ccc(N)cc21", "values": [{"measurement": "Activity", "setting": "[41]", "value": "Active"}]}]}
